The text below walks through data of ChEMBL document CHEMBL1129331, “Synthesis and physicochemical, biological, and pharmacological properties of new bile acids amidated with cyclic amino acids” (J Med Chem, 1996).

Converted amounts (≈) assume the structure as drawn.

Data set [1] relates to Rattus norvegicus. The data set can be described thus: Secretion of Bile acids in Bile Fistula rats after the iv administration of compound, expressed as the residual secretion rate. The class given is ADME, organism-based. As to conditions: in vivo. A digest of the protocol:
(§1)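 Male Sprague-Dawley rats (300-330 g), urethane-anesthetized, bile duct cannulated. After 1 h baseline, sodium salt infused via femoral vein at 10 μmol/min/kg for 1 h; bile collected at 15-min intervals for 3 h. Flow measured gravimetrically; bile acids, cholesterol and phospholipid measured enzymatically. Smax and Tmax read from secretion-time plots; Rs is the rate at hour 3. Mean ± SD, n=6.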

For data set [2], the system named is Rattus norvegicus. The data set can be described thus: Maximum biliary secretion rate of TCDCA after iv confusion in Bile fistula rats. The data set is classed as ADME, organism-based. Conditions: in vivo.
Data set [3] relates to Rattus norvegicus. Kind of data set: Bile flow in Bile Fistula rats after iv coinfusion of TCDCA and compound. The data set is classed as ADME, organism-based. Conditions: in vivo. A digest of the protocol: (§2)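 Bile fistula Sprague-Dawley rats (200-250 g). TCDCA and test bile acid given as sodium salts, coinfused via jugular vein, each at 8 μmol/min/kg for 1 h. Bile collected at 30-min intervals for 3 h. Calcium, ALP and LDH in bile measured enzymatically; bile acid composition by HPLC (65% methanol, 15 mM ammonium acetate, pH 5.4). Mean ± SD.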

A short description of data set [4]: (§3) Partition coefficient (logP). Conditions: octanol/water. The data set is classed as physicochemical.
The test system of data set [5] is Rattus norvegicus. The data set can be described thus: Secretion of cholesterol in Bile Fistula rats after the iv administration of compound, expressed as the residual secretion rate. The data set is classed as ADME, organism-based. Conditions: in vivo. A digest of the protocol: as §1
The test system of data set [6] is Rattus norvegicus. Kind of data set: Lactate dehydrogenase in Bile Fistula rats after iv coinfusion of TCDCA and compound. The data set is classed as ADME, organism-based. Conditions: in vivo. A digest of the protocol:
as §2

The test system of data set [7] is Rattus norvegicus. Kind of data set: Alkaline phosphatase in Bile Fistula rats after iv coinfusion of TCDCA and compound. As to conditions: in vivo. The data set is classed as ADME, organism-based. In short, it runs like this:
as §2

Data set [8] is described as follows: Relative lipophilicity was determined. As to conditions: C-18 reverse phase HPLC. The data set is classed as physicochemical. A digest of the protocol:
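C-18 reverse-phase HPLC run isocratically at 0.9 mL/min. Mobile phase 65% (v/v) aqueous methanol with 2 mM ammonium acetate, pH 7, so that all bile acids are fully ionized.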

The test system of data set [9] is Rattus norvegicus. The data set can be described thus: Secretion of phospholipid in Bile Fistula rats after the iv administration of compound, expressed as the maximum secretion rate. The data set is classed as ADME, organism-based. As to conditions: in vivo. A digest of the protocol: (§4)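 Anaesthetised (ethyl carbamate) male Sprague-Dawley rats, 300-330 g, bile duct cannulated; after 1 h baseline, bile acid sodium salts infused via femoral vein at 10 μmol/min/kg for 1 h. Bile collected 3 h at 15 min intervals; flow gravimetric; BA, cholesterol, phospholipid by enzymatic assays. Smax, Tmax from secretion-vs-time plots; Rs = rate at third hour. n=6, mean ± SD.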

Data set [10] deals with Rattus norvegicus. The data set can be described thus: Maximum biliary secretion rate of bile acids after iv confusion in Bile fistula rats. The data set is classed as ADME, organism-based. As to conditions: in vivo.
Data set [11] concerns Rattus norvegicus. The data set can be described thus: Secretion of cholesterol in Bile Fistula rats after the iv administration of compound, expressed as the maximum secretion rate i. The data set is classed as ADME, organism-based. As to conditions: in vivo. In short, it runs like this: as §1
Data set [12] has as its system Rattus norvegicus. The data set can be described thus: Secretion of Bile in Bile Fistula rats after the iv administration of compound, expressed as the residual secretion rate. The class given is ADME, organism-based. Conditions: in vivo. In short, it runs like this:
as §4

In data set [13] the test system is Rattus norvegicus. The data set can be described thus: Secretion of phospholipid in Bile Fistula rats after the iv administration of compound, expressed as the residual secretion rate. The class given is ADME, organism-based. Conditions: in vivo. A digest of the protocol: as §4
Data set [14] has as its system Rattus norvegicus. The data set can be described thus: Secretion of Bile in Bile Fistula rats after the iv administration of compound, expressed as the maximum secretion rate. The class given is ADME, organism-based. As to conditions: in vivo. A digest of the protocol:
as §1

A short description of data set [15]: Critical Micellar concentration of the compound. was determined. The class given is ADME. In short, it runs like this:
(§5)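 Measured in water from surface tension, using the maximum bubble-pressure method.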

A short description of data set [16]: Water solubility was determined. The data set is classed as ADME. Conditions: read-out: WS. A digest of the protocol: (§6)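 Protonated form; measured on saturated solutions at pH 1.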
Data set [17] deals with Rattus norvegicus. Kind of data set: Secretion of Bile acids in Bile Fistula rats after the iv administration of compound, expressed as the maximum secretion rate. The data set is classed as ADME, organism-based. Conditions: in vivo. In short, it runs like this:
as §4

Data set [18] is described as follows: Critical micellar pH was determined. A digest of the protocol: (§7)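 20 mL of 50 mM bile salt solution titrated with 0.1 M HCl. CMpH is taken as the pH at which precipitate of the protonated form is first seen by turbidity at 500 nm. Confirmed by back-titration with 0.1 M NaOH until the suspension clears.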
Data set [19] relates to Rattus norvegicus. The data set can be described thus: Calcium output in Bile Fistula rats after iv coinfusion of TCDCA and compound. The class given is ADME, organism-based. Conditions: in vivo. In short, it runs like this:
as §2

Data set [20] in a line: (§8) The compound was incubated with human stools and tested for determining the stability towards 7-dehydroxylation. The data set is classed as ADME, organism-based. A digest of the protocol: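 Homogenised fresh human stool (500 mg) in 5 mL chopped meat-glucose medium with bile acid at 0.05 mM final, incubated at 37 °C; stopped with 30% KOH at 0, 4, 8, 16, 20, 24 and 72 h. Supernatant extracted on C-18 solid phase, analysed by TLC and HPLC (aqueous methanol 75%, 15 mM ammonium acetate, apparent pH 5.4).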

Data set [21] in a line: Critical micellar pH of the compound. was determined. A digest of the protocol: as §7
Data set [22] in a line: as §3. The data set is classed as physicochemical. As to conditions: octanol/water. A digest of the protocol: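 Octanol/water partition coefficient of the protonated species, calculated rather than measured.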
This is another data set of the same source.

A short description of data set [23]: Acidity constant of the compound. was determined. The class given is ADME.
A short description of data set [24]: Water solubility of the compound. was determined. The data set is classed as ADME. Conditions: read-out: S. In short, it runs like this:
as §6

Data set [25] in a line: (§9) The compound was incubated with cholylglycine hydrolase and tested for determining the stability towards C-24 Deamination. The class given is ADME.
Data set [26] can be described thus: Critical Micellar concentration was determined. The data set is classed as ADME. A digest of the protocol: as §5
Data set [27] has as its system cholylglycine hydrolase. Described as §9. Conditions: cholylglycine hydrolase. The data set is classed as ADME.
Data set [28] is described as follows: as §8. The data set is classed as ADME, organism-based. A digest of the protocol:
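Homogenized fresh human stool (500 mg) in 5 mL chopped meat-glucose medium; bile acid added at 0.05 mM final; 37 °C. Sampled at 0–72 h and stopped with 30% KOH. Bile acids recovered by C-18 solid-phase extraction, then analyzed by TLC and by HPLC with 75% methanol/15 mM ammonium acetate, pH 5.4.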
This is another data set of the same source.

Data set [29] relates to Rattus norvegicus. The data set can be described thus: Secretion of cholesterol in Bile Fistula rats after the iv administration of compound, expressed as the maximum secretion rate. The class given is ADME, organism-based. Conditions: in vivo. In short, it runs like this: as §4
In data set [30] the test system is Rattus norvegicus. Kind of data set: Maximum biliary secretion rate of bile acids after iv coinfusion in Bile fistula rats. The class given is ADME, organism-based. Conditions: in vivo. In short, it runs like this:
as §2

Data set [31] has as its system Rattus norvegicus. Kind of data set: Maximum biliary secretion rate of TCDCA after iv coinfusion in Bile fistula rats. The data set is classed as ADME, organism-based. As to conditions: in vivo. In short, it runs like this: as §2
The nature of data set [32]: Acidity constant was determined. The class given is ADME.

Turning to `C[C@H](CCC(=O)O)[C@H]1CC[C@H]2[C@@H]3[C@@H](O)C[C@@H]4C[C@H](O)CC[C@]4(C)[C@H]3CC[C@]12C` [URSODIOL], the Rs in data set [1] turned out to be 0.0008 µM/min/g; in data set [5], 24 nM/min/kg; in data set [12] it was 2.82 mL/h/kg; in data set [13] it was 0.00012 µM/min/g. In addition, the Smax in data set [2] was determined as 1.56 µM/min/kg; in data set [3] it was 4.32 mL/h/kg; in data set [9], 0.00026 µM/min/g; in data set [10], 1.72 µM/min/kg; in [11] it was 55 nM/min/kg; in data set [14] it was 6.96 mL/h/kg. Further, the Smax in [17] came out at 0.0042 µM/min/g; in [19] it was 0.00018 µM/min/g. This compound also registered a logP in data set [4] of 5.69. Also, in data set [6], the “[LDH]max” value is given as 115 UI l-1. This compound registered a [ALP]max in [7] of 217 IU/L. In addition, the rK in [8] turned out to be 1. This compound registered a CMC in data set [15] of 26 mM. Besides, in data set [16], the solubility was 8 µM (≈ 3.14 µg/mL). Besides, the CMpH in data set [18] came to 8.4. For the same compound, in data set [20], the half-life was 2 h.

In [21], `C[C@H](CCC(=O)O)[C@H]1CC[C@H]2[C@@H]3C[C@H](O)[C@@H]4C[C@H](O)CC[C@]4(C)[C@H]3CC[C@]12C` [HYODEOXYCHOLIC_ACID] gave a CMpH of 8.1. Besides, the logP in data set [22] was found to be 4.27. The compound further gave a rK in data set [8] of 0.89. In data set [23], this compound yielded a pKa of 5. In addition, the CMC in data set [15] amounted to 14 mM. Moreover, the solubility in [24] amounted to 15 µM (≈ 5.89 µg/mL).

Take `C[C@H](CCC(=O)NCCS(=O)(=O)O)[C@H]1CC[C@H]2[C@@H]3C[C@H](O)C4C[C@H](O)CC[C@]4(C)[C@H]3CC[C@]12C` (stereo in doubt; form 1): the T1/2 in [25] was found to be 4 h.

With `CC(CCC(=O)NCC(=O)O)C1CC[C@H]2[C@@H]3[C@H](O)CC4C[C@H](O)CCC4(C)[C@H]3CCC12C` (some centres undefined), the Rs was 0.8 µM/min/kg in data set [1], 18 nM/min/kg in data set [5], 2.7 mL/h/kg in data set [12] and 0.1 µM/min/kg in data set [13]. In [26], this compound returned a CMC of 12 mM. For the same compound, the Smax in [3] amounted to 3.78 mL/h/kg; in data set [9] it was 0.23 µM/min/kg; in data set [29], 51 nM/min/kg; in data set [30] it was 3.33 µM/min/kg; in [31], 3.13 µM/min/kg; in data set [14], 4.62 mL/h/kg. In addition, the Smax amounted to 6.1 µM/min/kg in [17] and 0.22 µM/min/kg in data set [19]. Moreover, in [6], the “[LDH]max” value stood at 37 UI l-1. The half-life in data set [27] is 4 h; in data set [28] it was 2 h. Also, the logP in [22] was 3.53. Besides, the [ALP]max in [7] turned out to be 150 IU/L. The rK in [8] is 0.85. For the same compound, in data set [16], the solubility worked out at 8 µM (≈ 3.6 µg/mL). Also, the CMpH in data set [18] is 7.1. The pKa in data set [32] is 3.9.
